Test system: Raji
Test: Inhibition of TPA-induced EBV-early antigen activation in human Raji cells at 3.2 nmol after 48 hrs relative to TPA
Type: cell-based
Parameters: scale not given: the % may be the effect or the level left
Conditions: human gammaherpesvirus 4
Outline: (§1)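 Raji cells at 10^6 cells/mL were resuspended in RPMI 1640 with 10% FCS. Induction used 4 mM n-butyric acid plus 32 pmol TPA (20 ng/mL), with test compound added in DMSO. After 48 h at 37 °C, EA-positive cells were scored blind, at least 500 cells per assay. Activation is expressed as % of TPA-only control (100%) ± SD.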

Compound | Activity [%]
COc1cc(C(=O)C2=C3OC(C)(C)[C@@H](CC=C(C)C)C[C@@]34C[C@@H](CC=C(C)C)C(C)(C)[C@@](CC=C(C)C)(C2=O)C4=O)ccc1O | 89
C=C(C)[C@@H](CC=C(C)C)C[C@@]12C[C@@H](CC=C(C)C)C(C)(C)[C@@](CC=C(C)C)(C(=O)C(C(=O)c3ccc(O)c(OC)c3)=C1O)C2=O | 88.1
C=C(C)[C@@H](CC=C(C)C)C[C@@]12C[C@@H](CC=C(C)C)C(C)(C)[C@@](CC=C(C)C)(C(=O)C(C(=O)c3ccc(O)c(O)c3)=C1O)C2=O [GARCINOL] | 84.9

Test system: Raji
Test: Inhibition of TPA-induced EBV-early antigen activation in human Raji cells at 32 nmol after 48 hrs relative to TPA
Type: cell-based
Parameters: scale not given: the % may be the effect or the level left
Conditions: human gammaherpesvirus 4
Outline: as §1

Compound | Activity [%]
COc1cc(C(=O)C2=C3OC(C)(C)[C@@H](CC=C(C)C)C[C@@]34C[C@@H](CC=C(C)C)C(C)(C)[C@@](CC=C(C)C)(C2=O)C4=O)ccc1O | 18.5
C=C(C)[C@@H](CC=C(C)C)C[C@@]12C[C@@H](CC=C(C)C)C(C)(C)[C@@](CC=C(C)C)(C(=O)C(C(=O)c3ccc(O)c(OC)c3)=C1O)C2=O | 19.7
C=C(C)[C@@H](CC=C(C)C)C[C@@]12C[C@@H](CC=C(C)C)C(C)(C)[C@@](CC=C(C)C)(C(=O)C(C(=O)c3ccc(O)c(O)c3)=C1O)C2=O [GARCINOL] | 14.4

Test system: not listed separately
Test: Cytotoxicity against human Raji cells assessed as cell viability at 32 nmol after 48 hrs by trypan blue assay
Type: cell-based
Conditions: read-out: Activity
Outline: (§2)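 Raji cells grown to 10^6 cells/mL, pelleted, and resuspended in RPMI 1640 with 10% FCS. Medium held 4 mM n-butyric acid, 32 pmol TPA (20 ng/mL, in DMSO) and test compound in DMSO. Incubated 48 h at 37 °C. Cell number and viability counted by hemocytometer with Trypan Blue; at least 60% survival required for a valid result.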

Compound | viability at 48 h, 32 nmol [%]
COc1cc(C(=O)C2=C3OC(C)(C)[C@@H](CC=C(C)C)C[C@@]34C[C@@H](CC=C(C)C)C(C)(C)[C@@](CC=C(C)C)(C2=O)C4=O)ccc1O | 60
C=C(C)[C@@H](CC=C(C)C)C[C@@]12C[C@@H](CC=C(C)C)C(C)(C)[C@@](CC=C(C)C)(C(=O)C(C(=O)c3ccc(O)c(OC)c3)=C1O)C2=O | 60
C=C(C)[C@@H](CC=C(C)C)C[C@@]12C[C@@H](CC=C(C)C)C(C)(C)[C@@](CC=C(C)C)(C(=O)C(C(=O)c3ccc(O)c(O)c3)=C1O)C2=O [GARCINOL] | 60

Test system: not listed separately
Test: Cytotoxicity against human Raji cells assessed as cell viability at 16 nmol after 48 hrs by trypan blue assay
Type: cell-based
Conditions: read-out: Activity
Outline: as §2

Compound | viability at 48 h, 16 nmol [%]
COc1cc(C(=O)C2=C3OC(C)(C)[C@@H](CC=C(C)C)C[C@@]34C[C@@H](CC=C(C)C)C(C)(C)[C@@](CC=C(C)C)(C2=O)C4=O)ccc1O | > 80
C=C(C)[C@@H](CC=C(C)C)C[C@@]12C[C@@H](CC=C(C)C)C(C)(C)[C@@](CC=C(C)C)(C(=O)C(C(=O)c3ccc(O)c(OC)c3)=C1O)C2=O | > 80
C=C(C)[C@@H](CC=C(C)C)C[C@@]12C[C@@H](CC=C(C)C)C(C)(C)[C@@](CC=C(C)C)(C(=O)C(C(=O)c3ccc(O)c(O)c3)=C1O)C2=O [GARCINOL] | > 80

Test system: Radical scavenging activity
Test: Antioxidant activity assessed as DPPH radical scavenging activity
Type: functional
Conditions: not given
Outline: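 Test compound in ethanol mixed with 2 mL of 0.1 mM DPPH solution; held 30 min at room temperature, then absorbance at 520 nm read. EC50 estimated by probit transformation; IC50 as mean ± SD of five replicates.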

IC50 [µM] | Compound
> 100 | COc1cc(C(=O)C2=C3OC(C)(C)[C@@H](CC=C(C)C)C[C@@]34C[C@@H](CC=C(C)C)C(C)(C)[C@@](CC=C(C)C)(C2=O)C4=O)ccc1O
22.8 | VITAMIN E
> 100 | C=C(C)[C@@H](CC=C(C)C)C[C@@]12C[C@@H](CC=C(C)C)C(C)(C)[C@@](CC=C(C)C)(C(=O)C(C(=O)c3ccc(O)c(OC)c3)=C1O)C2=O
10.2 | C=C(C)[C@@H](CC=C(C)C)C[C@@]12C[C@@H](CC=C(C)C)C(C)(C)[C@@](CC=C(C)C)(C(=O)C(C(=O)c3ccc(O)c(O)c3)=C1O)C2=O [GARCINOL]

Test system: not listed separately
Test: Cytotoxicity against human Raji cells assessed as cell viability at 3.2 nmol after 48 hrs by trypan blue assay
Type: cell-based
Conditions: read-out: Activity
Outline: as §2

Compound | viability at 48 h, 3.2 nmol [%]
COc1cc(C(=O)C2=C3OC(C)(C)[C@@H](CC=C(C)C)C[C@@]34C[C@@H](CC=C(C)C)C(C)(C)[C@@](CC=C(C)C)(C2=O)C4=O)ccc1O | > 80
C=C(C)[C@@H](CC=C(C)C)C[C@@]12C[C@@H](CC=C(C)C)C(C)(C)[C@@](CC=C(C)C)(C(=O)C(C(=O)c3ccc(O)c(OC)c3)=C1O)C2=O | > 80
C=C(C)[C@@H](CC=C(C)C)C[C@@]12C[C@@H](CC=C(C)C)C(C)(C)[C@@](CC=C(C)C)(C(=O)C(C(=O)c3ccc(O)c(O)c3)=C1O)C2=O [GARCINOL] | > 80

Test system: Raji
Test: Inhibition of TPA-induced EBV-early antigen activation in human Raji cells at 0.32 nmol after 48 hrs relative to TPA
Type: cell-based
Parameters: scale not given: the % may be the effect or the level left
Conditions: human gammaherpesvirus 4
Outline: as §1

Compound | Activity [%]
COc1cc(C(=O)C2=C3OC(C)(C)[C@@H](CC=C(C)C)C[C@@]34C[C@@H](CC=C(C)C)C(C)(C)[C@@](CC=C(C)C)(C2=O)C4=O)ccc1O | 100
C=C(C)[C@@H](CC=C(C)C)C[C@@]12C[C@@H](CC=C(C)C)C(C)(C)[C@@](CC=C(C)C)(C(=O)C(C(=O)c3ccc(O)c(OC)c3)=C1O)C2=O | 100
C=C(C)[C@@H](CC=C(C)C)C[C@@]12C[C@@H](CC=C(C)C)C(C)(C)[C@@](CC=C(C)C)(C(=O)C(C(=O)c3ccc(O)c(O)c3)=C1O)C2=O [GARCINOL] | 100

Test system: Raji
Test: Inhibition of TPA-induced EBV-early antigen activation in human Raji cells at 16 nmol after 48 hrs relative to TPA
Type: cell-based
Parameters: scale not given: the % may be the effect or the level left
Conditions: human gammaherpesvirus 4
Outline: as §1

Compound | Activity [%]
COc1cc(C(=O)C2=C3OC(C)(C)[C@@H](CC=C(C)C)C[C@@]34C[C@@H](CC=C(C)C)C(C)(C)[C@@](CC=C(C)C)(C2=O)C4=O)ccc1O | 60.1
C=C(C)[C@@H](CC=C(C)C)C[C@@]12C[C@@H](CC=C(C)C)C(C)(C)[C@@](CC=C(C)C)(C(=O)C(C(=O)c3ccc(O)c(OC)c3)=C1O)C2=O | 54.9
C=C(C)[C@@H](CC=C(C)C)C[C@@]12C[C@@H](CC=C(C)C)C(C)(C)[C@@](CC=C(C)C)(C(=O)C(C(=O)c3ccc(O)c(O)c3)=C1O)C2=O [GARCINOL] | 47

Test system: not listed separately
Test: Cytotoxicity against human Raji cells assessed as cell viability at 0.32 nmol after 48 hrs by trypan blue assay
Type: cell-based
Conditions: read-out: Activity
Outline: as §2

Compound | viability at 48 h, 0.32 nmol [%]
COc1cc(C(=O)C2=C3OC(C)(C)[C@@H](CC=C(C)C)C[C@@]34C[C@@H](CC=C(C)C)C(C)(C)[C@@](CC=C(C)C)(C2=O)C4=O)ccc1O | > 80
C=C(C)[C@@H](CC=C(C)C)C[C@@]12C[C@@H](CC=C(C)C)C(C)(C)[C@@](CC=C(C)C)(C(=O)C(C(=O)c3ccc(O)c(OC)c3)=C1O)C2=O | > 80
C=C(C)[C@@H](CC=C(C)C)C[C@@]12C[C@@H](CC=C(C)C)C(C)(C)[C@@](CC=C(C)C)(C(=O)C(C(=O)c3ccc(O)c(O)c3)=C1O)C2=O [GARCINOL] | > 80
